Measured values: paper PMC5991896 (Biochimie Open, 2017)

Each compound was assayed against T1, fucolectin-related protein (FRP) (Streptococcus pneumoniae, UniProt A0A0H2US34) (assay: enzyme-linked lectinosorbent inhibition assay). Conditions: TBS-T pH 7.35, 20 °C; no metal needed; ratio from amounts giving 50% inhibition.
T1 sequence (A0A0H2US34 1-1038): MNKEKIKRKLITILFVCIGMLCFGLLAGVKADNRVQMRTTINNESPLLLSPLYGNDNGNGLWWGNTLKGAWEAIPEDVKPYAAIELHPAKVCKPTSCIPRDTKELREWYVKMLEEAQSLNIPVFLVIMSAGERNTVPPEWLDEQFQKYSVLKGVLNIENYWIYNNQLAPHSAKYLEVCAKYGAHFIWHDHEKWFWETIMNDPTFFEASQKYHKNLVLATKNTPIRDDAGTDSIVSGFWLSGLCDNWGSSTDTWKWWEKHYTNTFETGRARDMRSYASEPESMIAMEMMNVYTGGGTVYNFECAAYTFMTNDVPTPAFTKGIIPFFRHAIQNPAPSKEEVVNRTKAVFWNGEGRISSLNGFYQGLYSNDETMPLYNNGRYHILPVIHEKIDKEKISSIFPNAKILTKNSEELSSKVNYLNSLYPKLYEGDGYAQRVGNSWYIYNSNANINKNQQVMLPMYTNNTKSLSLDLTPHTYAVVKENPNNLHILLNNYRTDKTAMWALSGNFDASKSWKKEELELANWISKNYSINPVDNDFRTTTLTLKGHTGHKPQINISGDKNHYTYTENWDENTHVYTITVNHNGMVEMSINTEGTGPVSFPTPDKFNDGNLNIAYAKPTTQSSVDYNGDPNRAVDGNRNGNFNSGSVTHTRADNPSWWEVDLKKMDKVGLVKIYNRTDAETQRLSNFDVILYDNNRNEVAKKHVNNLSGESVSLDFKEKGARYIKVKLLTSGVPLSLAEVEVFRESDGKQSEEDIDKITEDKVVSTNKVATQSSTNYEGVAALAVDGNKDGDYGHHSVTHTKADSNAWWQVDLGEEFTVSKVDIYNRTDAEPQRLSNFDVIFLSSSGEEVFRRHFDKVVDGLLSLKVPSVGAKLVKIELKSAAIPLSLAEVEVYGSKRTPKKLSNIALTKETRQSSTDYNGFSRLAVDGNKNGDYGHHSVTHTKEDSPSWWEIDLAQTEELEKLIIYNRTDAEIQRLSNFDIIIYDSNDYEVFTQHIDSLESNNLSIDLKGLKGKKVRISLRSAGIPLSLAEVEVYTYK
Type: binding
Method in brief: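 Recombinant SP2159 FRP expressed in E. coli and biotinylated. Wells coated at 4 °C with 10 μg human ovarian cyst phenol-insoluble glycoprotein bearing H Fucα1→2Gal and Fucα1→3/4GlcNAc glycotopes. Twofold serially diluted saccharide was mixed with an equal volume of fixed FRP for 1 h at 20 °C. TBS-T served as diluent and wash. The nmole/well giving 50% inhibition versus no inhibitor was read from the inhibition curve.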

| SMILES | Molar Relative Potency / LFuc as 1.0 |
| --- | --- |
| C[C@@H]1O[C@H](Oc2ccc([N+](=O)[O-])cc2)[C@@H](O)[C@H](O)[C@@H]1O [compound 1, p-Nitrophenyl-β-LFuc] | 69.1 relative to LFuc = 1.0 |
| C[C@@H]1O[C@@H](Oc2ccc([N+](=O)[O-])cc2)[C@@H](O)[C@H](O)[C@@H]1O [compound 2, p-Nitrophenyl-α-LFuc] | 34.5 relative to LFuc = 1.0 |
| CO[C@H]1O[C@@H](C)[C@@H](O)[C@@H](O)[C@@H]1O [compound 3, Methyl-β-LFuc] | 21.9 relative to LFuc = 1.0 |
| OC1OC[C@@H](O)[C@@H](O)[C@@H]1O (stereo partly drawn) [compound 10, DAra] | 0.09 relative to LFuc = 1.0 |

The remaining lines, values ahead:

| Molar Relative Potency / LFuc as 1.0 | SMILES |
| --- | --- |
| 5.7 relative to LFuc = 1.0 | C[C@@H]1O[C@@H](O[C@H]2[C@H](O[C@H]3[C@H](O[C@@H]4O[C@@H](C)[C@@H](O)[C@@H](O)[C@@H]4O)[C@@H](O)C(O)O[C@@H]3CO)O[C@H](CO)[C@H](O)[C@@H]2O)[C@@H](O)[C@H](O)[C@@H]1O (stereo partly drawn) [compound 4, LFucα1→2Galβ1→4[LFucα1→3]Glc] |
| 4.4 relative to LFuc = 1.0 | CO[C@@H]1O[C@@H](C)[C@@H](O)[C@@H](O)[C@@H]1O [compound 5, Methyl-α-LFuc] |
| 4.4 relative to LFuc = 1.0 | OC[C@@H]1OC(O)[C@@H](O)[C@H](O)[C@@H]1O (stereo partly drawn) [compound 6, LGal] |
| 1.8 relative to LFuc = 1.0 | CC(=O)N[C@H]1[C@H](O[C@H]2[C@@H](O)[C@@H](CO)O[C@@H](O[C@H]3[C@H](O)[C@@H](O)C(O)O[C@@H]3CO)[C@@H]2O)O[C@H](CO)[C@@H](O[C@@H]2O[C@@H](C)[C@@H](O)[C@@H](O)[C@@H]2O)[C@@H]1O[C@@H]1O[C@H](CO)[C@H](O)[C@H](O)[C@H]1O[C@@H]1O[C@@H](C)[C@@H](O)[C@@H](O)[C@@H]1O (stereo partly drawn) [compound 7, LFucα1→2Galβ1→3[LFucα1→4]GlcNAcβ1→3Gal β1→4Glc] |
| 0.7 relative to LFuc = 1.0 | C[C@@H]1O[C@@H](O[C@H]2C(O)O[C@H](CO)[C@H](O)[C@@H]2O)[C@@H](O)[C@H](O)[C@@H]1O (stereo partly drawn) [compound 9, LFucα1→2Gal] |
